6 molecules from ChEMBL document CHEMBL1141789, “Minutosides A and B, antifungal sulfated steroid xylosides from the patagonian starfish Anasterias minuta” (2005) can be followed below.

Activity calls are given as the source filed them. The rule behind the calls is not given here.

Experiment [1] relates to Cladosporium cucumerinum. The experiment can be described thus: Antifungal activity against Cladosporium cucumerinum at 10 to 60 ug/spot after 2 to 3 days. Type of experiment: functional. The gist of the method: (§1)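 TLC bioautography: geometric dilutions made from freshly prepared stocks (1-10 mg mL^-1) in a suitable solvent, 10 µL spotted per TLC plate. Plates then sprayed with C. cucumerinum (DSM 62122) or A. flavus (BAFC 589) suspended in nutritive medium, incubated 2-3 days in a moist glass box. Read-out: diameter (mm) of clear inhibition zones against dark gray background; benomyl reference.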

Experiment [2] deals with Cladosporium cucumerinum. As to the kind of experiment: Antifungal activity against Cladosporium cucumerinum at 10 ug/spot after 2 to 3 days. The experiment is classed as functional, organism-based. In a few lines: as §1
Experiment [3] deals with Cladosporium cucumerinum. The experiment can be described thus: Antifungal activity against Cladosporium cucumerinum at 20 to 60 ug/spot after 2 to 3 days. The experiment is classed as functional. In a few lines:
as §1

Experiment [4] concerns Aspergillus flavus. The experiment can be described thus: Antifungal activity against Aspergillus flavus at 20 to 60 ug/spot after 2 to 3 days. The experiment is classed as functional. In a few lines: as §1
The test system of experiment [5] is Aspergillus flavus. As to the kind of experiment: Antifungal activity against Aspergillus flavus at 5 to 10 ug/spot after 2 to 3 days. The experiment is classed as functional. In a few lines:
as §1

The test system of experiment [6] is Cladosporium cucumerinum. The experiment can be described thus: Antifungal activity against Cladosporium cucumerinum at 5 ug/spot after 2 to 3 days. Type of experiment: functional. In a few lines: (§2)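 TLC bioautography. Geometric dilutions were made from freshly prepared stock solutions (1-10 mg mL^-1) in a suitable solvent and spotted onto TLC plates. The read-out was the diameter (mm) of clear inhibition zones against a dark grey background.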

The subject of experiment [7] is Aspergillus flavus. The experiment can be described thus: Antifungal activity against Aspergillus flavus at 5 ug/spot after 2 to 3 days. Type of experiment: functional. The gist of the method:
as §2

With `CC(C)[C@H](/C=C/[C@@H](C)[C@H]1C[C@@H](O)[C@@H]2[C@]1(C)CC[C@@H]1[C@@]3(C)CC[C@H](O)C[C@@H]3[C@@H](O)C[C@]12O)O[C@@H]1OC[C@@H](O)[C@H](O)[C@H]1O`, the result in the experiment with Cladosporium cucumerinum [1], in the experiment with Cladosporium cucumerinum [2], with Cladosporium cucumerinum [3], in the experiment on Aspergillus flavus [4] and with Aspergillus flavus [5] was inactive.

For `CC(C)[C@H](CC[C@@H](C)[C@H]1C[C@@H](O)[C@@H]2[C@]1(C)CC[C@@H]1[C@@]3(C)CC[C@H](O)C[C@@H]3[C@@H](O)C[C@]12O)O[C@@H]1OC[C@@H](O)[C@H](O)[C@H]1O`, the result with Cladosporium cucumerinum [1], with Cladosporium cucumerinum [2], in the experiment on Cladosporium cucumerinum [3], in the experiment with Aspergillus flavus [4] and with Aspergillus flavus [5] was inactive.

On to `CCCCNC(=O)n1c(NC(=O)OC)nc2ccccc21` [BENOMYL], for which the “inhibition zone (IZ)” value turned out to be 15 mm in the experiment with Cladosporium cucumerinum [6] and 14 mm in the experiment on Aspergillus flavus [7].

As to `CC(C)[C@H](/C=C/[C@@H](C)[C@H]1C[C@@H](O)[C@@H]2[C@]1(C)CC[C@@H]1[C@@]3(C)CC[C@H](OS(=O)(=O)[O-])C[C@@H]3[C@@H](O)C[C@]12O)O[C@@H]1OC[C@@H](O)[C@H](O)[C@H]1O.[Na+]` [MINUTOSIDE A], the “inhibition zone (IZ)” value came to 7 mm with Cladosporium cucumerinum [1], 5 mm with Aspergillus flavus [4] and 5 mm in the experiment with Aspergillus flavus [5].

Turning to `C[C@H](/C=C/[C@@H](C)[C@H]1C[C@@H](O)[C@@H]2[C@]1(C)CC[C@@H]1[C@@]3(C)CC[C@H](O[C@@H]4OC[C@@H](O)[C@H](O)[C@H]4O)C[C@@H]3[C@@H](O)C[C@]12O)[C@H](C)C(=O)NCCS(=O)(=O)[O-].[Na+]` [MINUTOSIDE B], the outcome in the experiment with Cladosporium cucumerinum [2] and in the experiment with Aspergillus flavus [5] was inactive. Also, the figures for the “inhibition zone (IZ)” value with Cladosporium cucumerinum [3] and in the experiment with Aspergillus flavus [4] were 3 mm and 5 mm, respectively.

For the molecule `CC(C)[C@H](CC[C@@H](C)[C@H]1C[C@@H](O)[C@@H]2[C@]1(C)CC[C@@H]1[C@@]3(C)CC[C@H](OS(=O)(=O)O)C[C@@H]3[C@@H](O)C[C@]12O)O[C@@H]1OC[C@@H](O)[C@H](O)[C@H]1O` [PYCNOPODIOSIDE B], the figures for the “inhibition zone (IZ)” value in the experiment with Cladosporium cucumerinum [1], with Aspergillus flavus [4] and in the experiment on Aspergillus flavus [5] were 7 mm, 5 mm and 5 mm, respectively.
